Ends that are not written are not given here.

The values that follow come from PMC3417325 (FEBS letters, 2010).

One experiment deals with S. aureus. As to conditions: cited from earlier work.
The nature of experiment [1]: SPR, HNP1 peptides on soluble Lipid II immobilized on the chip surface. The settings on record: peptide at 0.1, 1 or 10 µM, supplemental Figure 1. In kind it is binding. A digest of the protocol: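 The ligand was short-chain, water-soluble farnesyl (three-isoprene) Lipid II, made with M. flavus vesicles, C18 HPLC-purified and confirmed by mass spectrometry. Signals were corrected by subtracting a control flow-cell.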
Background: SPR reads the build-up and loss of mass on a sensor chip optically.

Experiment [2] is described as follows: ANTS/DPX leakage assay from LUVs. A digest of the protocol: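 LUVs (250 nm, 600 µM final lipid) were loaded with 12.5 mM ANTS and 45 mM DPX by freeze-thaw and 0.4-µm extrusion, then gel-filtered. Buffer was high-salt (5 mM HEPES, 100 mM NaCl, pH 7.4) or low-salt (10 mM NaCl). Twofold defensin dilutions were added, with a water blank and 0.25% Triton X-100 for 100%. Ex 353/Em 515 nm; % leakage = (Ft−F0)/(F100−F0)×100.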

The subject of experiment [3] is Staphylococcus aureus ATCC 29213. Format: cell-based. The settings on record: peptide 256 and 128 µg/ml, 15 min exposure, growth monitored 12 h.

With “HNP4: fourth α-defensin discovered in neutrophils (VCSCRLVFCRRTELRVGNCLIGGVSFTYCCTRV; disulfide (positions not given here); ends not checked; UniProt P12838 64-96, looked up)”, the “Activity against Gram-positive bacteria / bactericidal activity” value in the experiment on S. aureus is reported as “ineffective against Gram-positive bacteria”.
Human Neutrophil Peptide 1 [HNP1]: the “Binding of peptide to immobilized soluble Lipid II” value in experiment [1] is “bound Lipid II dose-dependently”. In addition, in experiment [2] (POPC:POPG = 1:0, 3:2, 2:3, 0:1, HNP1 0.19 to 100 µg/ml, 1 h, triplicate), the “Leakage from LUVs with increasing content of POPG” value is “increasingly pronounced”. In addition, the “Membrane activity (leakage from POPG LUVs)” value in experiment [2] (POPG LUVs, panel of six α-defensins, high and low salt, over 24 h (Figure 1)) is “reduced”. Moreover, in experiment [3], the “Bacterial growth after exposure to HNP1” value is “bacterial growth did not measurably recover”. Also, the “Activity against Gram-positive bacteria / bactericidal activity” value in the experiment on S. aureus is reported as “potently bactericidal”.

B1: HD-5: human α-defensin stored in granules of Paneth cells (peptide, UniProt Q01523 20-94, looked up)
Defensin alpha 5: ESLQERADEATTQKQSGEDNQDLAISFAGNGLSALRTSGSQARATCYCRTGRCATRESLSGVCEISGRLYRLCCR
modifications: Defensin-5
For B1, the “Activity against Gram-positive bacteria / bactericidal activity” value in the experiment with S. aureus is given as “potently bactericidal”.
